According to PMC7452071 (Acta Pharmaceutica Sinica. B, 2019):

Columns and labels:
[1] = molecular target: HDAC10 (Homo sapiens, UniProt Q969S8); assay: HDACs activity assay, HDAC10; assay type: biochemical
Method in brief: (§1)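 Enzyme reactions run 30 min at 37 °C in 25 mmol/L Tris pH 8.0, 137 mmol/L NaCl, 2.7 mmol/L KCl, 1 mmol/L MgCl2, 0.1 mg/mL BSA with the HDAC isoform and its substrate. Test compound diluted in 10% DMSO, final DMSO 1%. Fluorescent product read at excitation 350–360, emission 450–460. IC50 from normalized nonlinear dose-response fit. At least three independent runs; mean ± SD (n = 3).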

[2] = molecular target: HDAC4 (Homo sapiens, UniProt P56524); assay: HDACs activity assay, HDAC4; assay type: biochemical
Method in brief: as §1

[3] = tested on: HCT116 (colon cancer); assay: In vitro cell viability assay; assay type: cell-based; details: Homo sapiens, HCT-116, 48 h, read-out: IC50 HCT116
[4] = tested on: A549 (lung cancer); assay: In vitro cell viability assay; assay type: cell-based; details: Homo sapiens, A549, 48 h, read-out: IC50 A549
[5] = molecular target: HDAC11 (Homo sapiens, UniProt Q96DB2); assay: HDACs activity assay, HDAC11; assay type: biochemical
Method in brief: as §1

[6] = molecular target: HDAC2 (Homo sapiens, UniProt Q92769); assay: HDACs activity assay, HDAC2; assay type: biochemical
Method in brief: as §1

[7] = tested on: MCF-7 (breast cancer); assay: In vitro cell viability assay; assay type: cell-based; details: Homo sapiens, MCF7, 48 h, read-out: IC50 MCF-7
[8] = tested on: HUVEC; assay: Cytotoxicity against human normal cell line HUVEC; assay type: cell-based; details: read-out: IC50 HUVEC
[9] = tested on: HCT116 cells; assay: Flow cytometry assay of cell apoptosis; assay type: cell-based, human; details: 48 h
[10] = In vitro metabolic stability in mice liver microsomes; assay type: in vitro ADME
[11] = molecular target: human recombinant HDAC1 enzyme (Homo sapiens, UniProt Q13547); assay: HDACs activity assay, HDAC1; assay type: biochemical; details: read-out: IC50 HDAC1; Table 3, Table S1 and text
[12] = tested on: γH2AX in HCT116 cells; assay: Western blot for γH2AX; assay type: cell-based, human; details: 0.5 and 5 μmol/L, 24 h
Method in brief: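 HCT116 seeded at 35 × 10^4 cells/well, treated 24 h with test compound or vehicle. Cells washed in cold PBS, lysed 30 min on ice in RIPA with protease and phosphatase inhibitors, protein quantified by BCA. 30 μg resolved by SDS-PAGE, transferred to PVDF, blocked 2 h in 5% BSA, primary antibody overnight at 4 °C, secondary 1.5 h, infrared imaging.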

[13] = Pharmacokinetic study in SD rats; assay type: in vivo; details: male, Sprague-Dawley, rat, plasma, 20 mg/kg
[14] = tested on: Acetyl-H3 and Acetyl-H4 in HCT116 cells; assay: Western blot for acetylated histones H3 and H4; assay type: cell-based, human; details: 0.5 and 5 μmol/L, 24 h
Method in brief: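 HCT116 cells (35 × 10^4/well) were exposed 24 h to test compound or DMSO vehicle, washed with cold PBS and lysed 30 min on ice in RIPA with protease/phosphatase inhibitors. BCA-quantified protein (30 μg) was run on SDS-PAGE and transferred to PVDF. Membranes were blocked 2 h in 5% BSA, probed overnight at 4 °C with anti-histone H3 and H4 antibodies, then secondary 1.5 h. Infrared imaging.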

[15] = tested on: hematological cell lines (HL60, K562 and HEL); assay: Antiproliferative activity, hematological cell lines together; assay type: cell-based; details: read-out: IC50 range toward hematological cell lines
[16] = molecular target: HDAC6 (Homo sapiens, UniProt Q9UBN7); assay: HDACs activity assay, HDAC6; assay type: biochemical
Method in brief: as §1

[17] = molecular target: TOP2α (Homo sapiens, UniProt P11388); assay: TOP2-mediated pBR322 DNA relaxation assay; assay type: biochemical
[18] = tested on: HCT116 cells; assay: Flow cytometry analysis of cell cycle; assay type: cell-based, human; details: 48 h
[19] = tested on: HCT116 xenograft; assay: In vivo tumor growth inhibition assay against HCT116 xenograft; details: bid
[20] = molecular target: HDAC8 (Homo sapiens, UniProt Q9BY41); assay: HDACs activity assay, HDAC8; assay type: biochemical
Method in brief: as §1

[21] = molecular target: HDAC3 (Homo sapiens, UniProt O15379); assay: HDACs activity assay, HDAC3; assay type: biochemical
Method in brief: as §1

[22] = female, ICR, mouse, liver microsomes, pH 7.4

Sequence of TOP2α (P11388 whole entry): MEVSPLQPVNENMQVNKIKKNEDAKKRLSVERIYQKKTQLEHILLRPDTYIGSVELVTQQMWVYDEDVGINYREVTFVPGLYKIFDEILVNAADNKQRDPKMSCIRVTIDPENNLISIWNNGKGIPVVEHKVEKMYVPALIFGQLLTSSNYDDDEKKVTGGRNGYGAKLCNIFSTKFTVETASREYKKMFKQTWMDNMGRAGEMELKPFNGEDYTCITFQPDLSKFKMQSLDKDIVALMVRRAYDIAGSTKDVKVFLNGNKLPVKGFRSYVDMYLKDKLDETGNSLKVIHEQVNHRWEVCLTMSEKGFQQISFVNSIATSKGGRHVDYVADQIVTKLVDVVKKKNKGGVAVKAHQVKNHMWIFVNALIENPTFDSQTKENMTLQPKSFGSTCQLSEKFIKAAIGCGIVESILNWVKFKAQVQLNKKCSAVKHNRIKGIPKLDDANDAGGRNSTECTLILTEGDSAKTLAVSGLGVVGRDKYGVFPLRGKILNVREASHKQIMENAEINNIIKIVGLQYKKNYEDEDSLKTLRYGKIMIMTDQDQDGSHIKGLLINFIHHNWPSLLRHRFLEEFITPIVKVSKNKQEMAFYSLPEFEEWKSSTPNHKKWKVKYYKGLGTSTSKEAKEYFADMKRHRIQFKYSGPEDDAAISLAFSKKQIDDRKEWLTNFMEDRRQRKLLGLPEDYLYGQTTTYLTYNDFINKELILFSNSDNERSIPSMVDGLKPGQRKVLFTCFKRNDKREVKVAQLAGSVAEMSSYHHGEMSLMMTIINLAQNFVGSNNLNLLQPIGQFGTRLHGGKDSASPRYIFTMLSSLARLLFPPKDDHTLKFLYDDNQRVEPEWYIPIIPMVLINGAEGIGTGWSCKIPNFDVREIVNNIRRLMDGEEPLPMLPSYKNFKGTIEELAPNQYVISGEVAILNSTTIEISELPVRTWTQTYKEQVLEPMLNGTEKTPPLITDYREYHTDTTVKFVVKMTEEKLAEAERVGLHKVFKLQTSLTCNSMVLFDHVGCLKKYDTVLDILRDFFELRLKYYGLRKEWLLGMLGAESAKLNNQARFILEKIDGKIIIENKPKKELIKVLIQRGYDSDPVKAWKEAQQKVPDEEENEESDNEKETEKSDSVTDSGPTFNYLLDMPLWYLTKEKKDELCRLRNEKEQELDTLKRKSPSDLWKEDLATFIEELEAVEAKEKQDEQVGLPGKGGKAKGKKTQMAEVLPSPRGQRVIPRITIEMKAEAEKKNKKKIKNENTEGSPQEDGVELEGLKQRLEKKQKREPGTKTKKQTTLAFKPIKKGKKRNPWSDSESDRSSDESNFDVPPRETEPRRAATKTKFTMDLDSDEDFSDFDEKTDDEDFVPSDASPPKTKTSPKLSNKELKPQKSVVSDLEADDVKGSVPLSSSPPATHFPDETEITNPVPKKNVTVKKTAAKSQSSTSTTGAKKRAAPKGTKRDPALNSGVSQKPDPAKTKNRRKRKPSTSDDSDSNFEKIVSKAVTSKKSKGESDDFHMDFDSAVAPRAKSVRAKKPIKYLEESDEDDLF
Sequence of HDAC8 (Q9BY41 whole entry): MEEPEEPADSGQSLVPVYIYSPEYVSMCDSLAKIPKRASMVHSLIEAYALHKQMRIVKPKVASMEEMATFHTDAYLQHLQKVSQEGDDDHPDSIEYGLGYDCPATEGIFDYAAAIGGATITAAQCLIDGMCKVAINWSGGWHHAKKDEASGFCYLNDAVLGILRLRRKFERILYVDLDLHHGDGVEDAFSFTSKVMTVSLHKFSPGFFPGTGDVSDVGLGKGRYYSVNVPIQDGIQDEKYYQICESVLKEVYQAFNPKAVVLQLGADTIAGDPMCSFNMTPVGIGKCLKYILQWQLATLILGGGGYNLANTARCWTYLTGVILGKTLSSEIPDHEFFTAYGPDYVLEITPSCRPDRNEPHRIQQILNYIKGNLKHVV
Sequence of HDAC6 (Q9UBN7 whole entry): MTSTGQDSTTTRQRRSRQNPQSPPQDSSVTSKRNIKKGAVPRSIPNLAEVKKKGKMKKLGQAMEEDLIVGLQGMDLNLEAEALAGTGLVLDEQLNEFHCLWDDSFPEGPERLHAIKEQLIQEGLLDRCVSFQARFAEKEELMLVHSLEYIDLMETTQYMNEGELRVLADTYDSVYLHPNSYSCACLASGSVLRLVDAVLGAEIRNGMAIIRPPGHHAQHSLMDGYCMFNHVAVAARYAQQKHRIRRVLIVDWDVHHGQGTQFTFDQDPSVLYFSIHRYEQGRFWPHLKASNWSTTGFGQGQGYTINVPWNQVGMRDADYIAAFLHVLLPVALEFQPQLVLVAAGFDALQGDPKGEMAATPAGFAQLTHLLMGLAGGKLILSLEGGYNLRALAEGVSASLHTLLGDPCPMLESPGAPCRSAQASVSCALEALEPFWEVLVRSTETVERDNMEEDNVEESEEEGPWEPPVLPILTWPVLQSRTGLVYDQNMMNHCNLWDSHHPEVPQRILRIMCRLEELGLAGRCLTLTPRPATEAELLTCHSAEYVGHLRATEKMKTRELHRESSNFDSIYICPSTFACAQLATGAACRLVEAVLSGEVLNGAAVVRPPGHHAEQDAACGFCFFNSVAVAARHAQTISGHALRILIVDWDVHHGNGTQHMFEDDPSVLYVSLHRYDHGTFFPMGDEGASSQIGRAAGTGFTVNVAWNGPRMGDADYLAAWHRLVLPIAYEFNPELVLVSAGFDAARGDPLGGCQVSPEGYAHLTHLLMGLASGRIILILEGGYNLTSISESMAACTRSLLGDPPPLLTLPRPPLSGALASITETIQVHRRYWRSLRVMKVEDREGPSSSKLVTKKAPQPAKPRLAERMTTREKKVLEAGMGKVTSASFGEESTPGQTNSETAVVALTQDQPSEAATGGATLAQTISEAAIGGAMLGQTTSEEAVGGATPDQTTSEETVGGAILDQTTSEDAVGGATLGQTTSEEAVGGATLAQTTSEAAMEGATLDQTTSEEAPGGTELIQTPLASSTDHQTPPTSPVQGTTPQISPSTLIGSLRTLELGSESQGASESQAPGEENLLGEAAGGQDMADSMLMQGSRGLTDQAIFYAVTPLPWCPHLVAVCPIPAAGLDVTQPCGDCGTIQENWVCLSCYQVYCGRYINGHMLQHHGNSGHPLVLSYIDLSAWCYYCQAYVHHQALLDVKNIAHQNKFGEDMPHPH
Sequence of human recombinant HDAC1 enzyme (Q13547 whole entry): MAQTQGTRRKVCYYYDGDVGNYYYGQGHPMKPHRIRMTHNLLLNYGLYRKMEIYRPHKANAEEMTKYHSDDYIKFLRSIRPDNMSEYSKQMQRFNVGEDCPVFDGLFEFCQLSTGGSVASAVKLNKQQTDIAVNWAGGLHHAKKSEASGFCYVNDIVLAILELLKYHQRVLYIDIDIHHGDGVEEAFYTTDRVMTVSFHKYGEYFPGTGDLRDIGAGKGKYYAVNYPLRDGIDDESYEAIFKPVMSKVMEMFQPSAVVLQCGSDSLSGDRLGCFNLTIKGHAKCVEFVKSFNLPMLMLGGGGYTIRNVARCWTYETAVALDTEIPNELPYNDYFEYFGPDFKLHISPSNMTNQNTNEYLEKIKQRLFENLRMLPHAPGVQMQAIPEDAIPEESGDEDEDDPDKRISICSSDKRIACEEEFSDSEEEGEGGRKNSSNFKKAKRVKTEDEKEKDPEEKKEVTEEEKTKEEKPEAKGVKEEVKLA
Sequence of HDAC11 (Q96DB2 whole entry): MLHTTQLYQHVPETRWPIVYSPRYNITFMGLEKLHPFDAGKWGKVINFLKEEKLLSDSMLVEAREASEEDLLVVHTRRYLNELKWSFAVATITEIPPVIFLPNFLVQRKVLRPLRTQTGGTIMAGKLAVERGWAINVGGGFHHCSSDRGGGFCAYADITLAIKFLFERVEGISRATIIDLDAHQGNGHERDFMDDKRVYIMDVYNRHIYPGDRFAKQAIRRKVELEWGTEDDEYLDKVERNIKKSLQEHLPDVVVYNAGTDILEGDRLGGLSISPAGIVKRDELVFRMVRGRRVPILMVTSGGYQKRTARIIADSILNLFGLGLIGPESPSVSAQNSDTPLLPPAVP
Sequence of HDAC2 (Q92769 whole entry): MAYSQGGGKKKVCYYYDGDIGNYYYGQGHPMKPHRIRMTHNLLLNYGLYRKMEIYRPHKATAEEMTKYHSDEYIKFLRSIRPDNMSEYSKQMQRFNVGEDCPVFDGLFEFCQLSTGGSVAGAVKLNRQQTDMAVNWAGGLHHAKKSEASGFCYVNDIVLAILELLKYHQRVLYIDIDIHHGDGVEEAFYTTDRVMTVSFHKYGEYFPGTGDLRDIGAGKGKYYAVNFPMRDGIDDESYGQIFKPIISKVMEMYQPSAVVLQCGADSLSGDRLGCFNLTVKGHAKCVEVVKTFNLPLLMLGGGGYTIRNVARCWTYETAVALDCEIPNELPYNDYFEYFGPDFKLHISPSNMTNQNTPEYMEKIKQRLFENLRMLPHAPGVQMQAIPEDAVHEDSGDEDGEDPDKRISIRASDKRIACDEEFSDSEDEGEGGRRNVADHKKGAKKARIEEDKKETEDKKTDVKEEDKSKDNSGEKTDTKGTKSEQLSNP
Sequence of HDAC3 (O15379 whole entry): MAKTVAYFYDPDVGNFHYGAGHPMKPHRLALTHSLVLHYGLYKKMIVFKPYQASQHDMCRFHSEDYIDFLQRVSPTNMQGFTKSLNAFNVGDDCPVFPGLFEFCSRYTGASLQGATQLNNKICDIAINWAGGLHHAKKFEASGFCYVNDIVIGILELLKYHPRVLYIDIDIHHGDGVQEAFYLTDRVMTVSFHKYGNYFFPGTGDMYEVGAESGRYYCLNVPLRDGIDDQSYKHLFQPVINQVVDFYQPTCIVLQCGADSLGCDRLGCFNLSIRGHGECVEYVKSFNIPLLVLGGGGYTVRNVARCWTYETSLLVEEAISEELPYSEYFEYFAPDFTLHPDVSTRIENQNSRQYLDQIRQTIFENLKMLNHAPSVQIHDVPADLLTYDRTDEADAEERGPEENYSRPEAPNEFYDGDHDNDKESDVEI
Sequence of HDAC3 (Q9Y618 395-489 partner limits assumed): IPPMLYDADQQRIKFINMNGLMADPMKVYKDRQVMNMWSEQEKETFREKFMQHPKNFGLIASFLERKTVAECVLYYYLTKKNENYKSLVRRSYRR

For `CN1c2ccccc2C(=O)N2[C@H](C(=O)Nc3ccc(C(=O)Nc4ccccc4N)cc3)Cc3c([nH]c4ccccc34)[C@@H]12` [Compound 30a, (7S,13bS)-N-(4-((2-Aminophenyl)carbamoyl)phenyl)-14-methyl-5-oxo-5,7,8,13,13b,14-hexahydroindolo[2′,3′:3,4]pyrido[2,1-b]quinazoline-7-carboxamide], which IC50 [1] is on record?
The IC50 was 5.5 ± 1.5 µM.

What about the IC50 [2] of the same compound?
Its IC50 is > 100 µM.

What about the IC50 [3] of the same compound?
The IC50 was 1.6 ± 0.15 µM.

What about the IC50 [4] of the same compound?
The IC50 was 7.8 ± 0.65 µM.

What about the IC50 [5] of the same compound?
The IC50 was > 100 µM.

And the IC50 [6]?
Its IC50 is 10 ± 1.4 µM.

And the IC50 [7]?
Its IC50 is 18 ± 2 µM.

What about the IC50 [8] of the same compound?
Its IC50 is 48 µM.

And the “Percentage of apoptotic cells” value ([9]; HCT116, 0.5 μmol/L)?
The value was 27.6%.

What about the “Percentage of apoptotic cells” value ([9]; HCT116, 1 μmol/L) of the same compound?
Its value is 37.1%.

What about the “Percentage of apoptotic cells” value ([9]; HCT116, 5 μmol/L) of the same compound?
The value was 88.8%.

And the half-life at 1 μmol/L [10, 22]?
The half-life at 1 μmol/L was 0.583 h.

What about the microsomal CLint at 1 μmol/L [10, 22] of the same compound?
Its microsomal CLint at 1 μmol/L is 39.1 µL/min/mg.

And the “Microsomal t1/2 relative to compound 25a” value ([10]; mice liver microsomes)?
Its value is ~3 fold.

What about the IC50 [11] of the same compound?
Its IC50 is 0.16 ± 0.015 µM.

And the “Expression of γH2AX” value [12]?
Its value is “increased the expression of γH2AX”.

What about the AUC(0-t) ([13]; ip) of the same compound?
Its AUC(0-t) is 86900 ng·h/mL.

And the half-life ([13]; ip)?
The half-life was > 24 h.

What about the AUC(0-t) ([13]; po) of the same compound?
Its AUC(0-t) is 485 ng·h/mL.

And the half-life ([13]; po)?
Its half-life is 4.03 h.

What about the “Acetylation of histone 3 and 4 (Acetyl-H3 and Acetyl-H4)” value [14] of the same compound?
Its value is “hyperacetylation effect of histone 3 and 4 (Acetyl-H3 and Acetyl-H4) in a dose-dependent manner”.

What about the IC50 [15] of the same compound?
The IC50 was 0.56 to 1.9 µM.

And the IC50 [16]?
Its IC50 is > 100 µM.

What about the “TOP2 inhibitory activity (relaxation assay)” value ([17]; 50 μmol/L) of the same compound?
The value was “remarkable TOP2 inhibitory activities”.

And the “TOP2 inhibitory activity (relaxation assay)” value ([17]; 100 μmol/L)?
Its value is “remarkable TOP2 inhibitory activities”.

And the “Ratio of cells at the G2/M phase” value ([18]; HCT116, 0.5 μmol/L)?
The value was 32.9%.

And the “Ratio of cells at the G2/M phase” value ([18]; HCT116, 1 μmol/L)?
Its value is 36.4%.

What about the “Ratio of cells at the G2/M phase” value ([18]; HCT116, 2 μmol/L) of the same compound?
Its value is 38.8%.

What about the “Tumor growth inhibition (TGI)” value ([19]; 20 mg/kg, i.p., 14 consecutive days) of the same compound?
The value was 63.6%.

What about the “Tumor growth inhibition (TGI)” value ([19]; 100 mg/kg, p.o., 21 days) of the same compound?
Its value is 65.42%.

What about the “Tumor growth inhibition (TGI)” value ([19]; 150 mg/kg, p.o., 21 days (dose of the combination not given)) of the same compound?
Its value is 75.2%.

And the “Body weight during the test” value ([19]; p.o., 100 or 150 mg/kg, 21 days)?
The value was “no significant difference”.

And the IC50 [20]?
Its IC50 is > 100 µM.

What about the IC50 [21] of the same compound?
The IC50 was 27 ± 4.8 µM.
